The list is not random: actives were taken first. Their share in the collection is about 1.8%.
CSN deneddyl inh: CSN deneddylation inhibition. Q92905. Purified CSN, SCF-Nedd8-OG deneddylation, fluorescence polarization. inhibition, % at 12.5 µM. 360,000 compounds, 0.38% hits. AID 651999;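 active means pattern-corrected inhibition above about 35%, with an unprinted fluorescence ratio check between 0.5 and 1.5, limit read from the data, passing the limit was not always enough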
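Test system: Human Csn5 produced in HEK293T cells | Compound: 12.5 µM single point | Times: 90 min, room temperature | Signal: Fluorescence polarization readout | Read-out basis: % inhibition of substrate cleavage by Csn5 | Controls: no-enzyme wells high, enzyme-with-substrate wells low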
SUMO HTRF inh: blocks human SUMOylation mediated by UBC9 | HTRF SUMOylation assay, SAE1/SAE2 + UBC9, in vitro | P63279 | 290,000 compounds, 0.36% hits | inhibition, % at 35 µM; in the data active means inhibition above about 50%, passing the limit was not always enough
HNF4A DNA FP: change in binding of human HNF4 alpha to DNA. P41235. HNF4a-FITC DNA binding, fluorescence polarization, 1 h. activity change, % at 10 µM. 360,000 compounds, 0.3% hits. AID 1224865; in the data active means activity change above about 30%, passing the limit was not always enough
Target sequence (P41235 whole entry, looked up): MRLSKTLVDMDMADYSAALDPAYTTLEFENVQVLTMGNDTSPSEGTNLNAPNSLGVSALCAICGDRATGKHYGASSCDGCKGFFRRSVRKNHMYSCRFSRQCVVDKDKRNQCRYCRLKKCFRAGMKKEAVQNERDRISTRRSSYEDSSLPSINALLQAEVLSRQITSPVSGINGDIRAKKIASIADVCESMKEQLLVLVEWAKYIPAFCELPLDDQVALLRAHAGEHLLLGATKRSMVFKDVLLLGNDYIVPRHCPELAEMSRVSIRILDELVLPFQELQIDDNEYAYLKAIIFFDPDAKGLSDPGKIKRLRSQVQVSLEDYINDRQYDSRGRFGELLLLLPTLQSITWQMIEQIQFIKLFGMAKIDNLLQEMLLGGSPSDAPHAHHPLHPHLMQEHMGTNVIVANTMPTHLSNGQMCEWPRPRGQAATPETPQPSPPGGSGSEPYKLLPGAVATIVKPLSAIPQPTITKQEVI
TPT1 inhibitor: C. albicans TPT1 enzyme inhibition | AID 1962 | 300,000 compounds, 0.81% hits | recombinant caTPT1, FP RNA substrate dephosphorylation | inhibition, % at 5 µM;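 active means inhibition above the mean of all tested compounds plus 3 SD, set per screening campaign, cut at about 24% in these data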
Rpn11 block: Rpn11 (human) deubiquitinase inhibition | O00487 | human 26S proteasome, Ub4-pepOG fluorescence polarization; 20S core pre-blocked with epoxomicin | calls only at 20 µM | 360,000 compounds, 0.59% hits;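 active means inhibition at 20 µM, scaled to each plate's controls, above about 33%, limit read from the data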
SENP1 FRET inh: SENP1 (human) catalytic domain inhibition; recombinant SENP1 catalytic domain, CyPet-SUMO1-YPet FRET cleavage; inhibition, % at 10 µM; 360,000 compounds, 0.21% hits; AID 624204;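 active means inhibition at least 30% at 10 µM, raw YFP signal under a set limit, fluorescence ratio 0.5 to 1.5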
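material = recombinant human SENP1 catalytic domain, His6-tagged | quantity = 20 pM enzyme | reagent = 25 nM SUMO1 FRET substrate | compound dosing = 10 µM single point, 0.5% DMSO | timing = 50 min enzyme reaction, room temperature, light-protected | detection = FRET, CFP and YFP emission | control set = no-enzyme low, enzyme-DMSO high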
caTPT1 confirm: confirmation of Candida albicans TPT1 inhibitors; shares compounds with TPT1 inhibitor; recombinant caTPT1, fluorescence polarization, RNase T1 coupled; inhibition, % at 5 µM; 2,400 compounds, 74% hits; AID 2149;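 active means inhibition above the primary screen limit, the mean inhibition of all tested compounds plus 3 SD, cut at about 25% in these data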
RNase T1 inh: counter-screen for TPT1 inhibitors: inhibitors of Aspergillus oryzae RNase T1; shares compounds with TPT1 inhibitor; RNase T1 cleavage, fluorescence polarization, 1536-well; inhibition, % at 5 µM; 2,400 compounds, 83% hits; AID 2153;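 active means inhibition above the solvent-only control well mean plus 3 SD, limit set per screening run, cut at about 23% in these data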;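 further: inhibitors block cleavage so intact labeled substrate keeps polarization high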
Of the large screens only hits and unclear results are named; the others gave an inactive call (follow-up assays come after a bar, where shown).

O=c1[nH]c(=O)n(-c2ccc(F)cc2)c(O)c1/C=C1\C=Nc2ccccc21	TPT1 inhibitor 51.2 | caTPT1 confirm 69.6 | RNase T1 inh 76.7
Cc1ccc(N2C(=O)NC(=O)/C(=C/C=C/c3ccco3)C2=O)cc1	TPT1 inhibitor 27.6 | caTPT1 confirm 35.0 | RNase T1 inh 52.4
CCOC(=O)c1c(/N=C/C2C(=O)NC(=S)NC2=O)sc(C)c1C	none (no result: CSN deneddyl inh, HNF4A DNA FP, Rpn11 block, SENP1 FRET inh)
O=C1NC(=O)N(Cc2ccccc2)C(=O)/C1=C\c1ccco1	TPT1 inhibitor 65.8 | caTPT1 confirm inactive | RNase T1 inh 22.5
O=c1[nH]c(=O)n(CCc2ccccc2)c(O)c1C=NCCCn1ccnc1	none
O=c1[nH]c(=O)n(Cc2ccccc2)c(O)c1C=NCCCn1ccnc1	TPT1 inhibitor 48.3 | caTPT1 confirm 34.8 | RNase T1 inh 44.9
Cc1cc(C)c(-n2c(O)c(/C=N/NC(=O)c3ccncc3)c(=O)[nH]c2=O)c(C)c1	TPT1 inhibitor 24 | caTPT1 confirm 29 | RNase T1 inh 40
C=CCn1c(O)c(C=NCCCn2ccnc2)c(=O)[nH]c1=O	none
O=c1c2ccccc2nc(/C=C/c2ccccc2)n1-c1ccc(O)cc1	none
O=C(COc1ccc(Br)cc1)N1CCN(Cc2ccc3c(c2)OCO3)CC1	none
CCN(CC)c1ccc(N=Cc2c(O)n(-c3ccc(OC)cc3)c(=O)[nH]c2=O)cc1	TPT1 inhibitor 56.2 | caTPT1 confirm inactive | RNase T1 inh inactive
O=C(NC(=S)N1C[C@H]2C[C@H](C1)c1cccc(=O)n1C2)c1ccc(Cl)cc1	none
CCCCN1C(=O)/C(=C\c2ccco2)C(=O)N(CCc2ccccc2)C1=O	TPT1 inhibitor 43.3 | caTPT1 confirm inactive | RNase T1 inh inactive
CN1C(=O)C(=Cc2ccc(N3CCCCCC3)o2)C(=O)N(C)C1=S	TPT1 inhibitor 139.7 (not shown: Rpn11 block) | caTPT1 confirm 118.4 | RNase T1 inh 121.5
O=c1[nH]c(=O)n(CCC2=CCCCC2)c(O)c1C=NCCN1CCNCC1	TPT1 inhibitor 27.1 (not shown: Rpn11 block) | caTPT1 confirm 43.7 | RNase T1 inh 54.7
Cn1c(O)c(C=Nc2ccc(Br)cc2)c(=O)n(C)c1=O	none
NP(=O)(OCCCc1ccccc1)Oc1ccccc1Cl (stereo not given)	none
CC(C)(O)/C=C/C(=O)[C@](C)(O)C1[C@H](O)C[C@@]2(C)C3CC=C4C(C[C@H](O)[C@@H](O)C4(C)C)[C@]3(C)C(=O)C[C@]12C (stereo not given in full)	none (no result: SUMO HTRF inh, TPT1 inhibitor)
Cc1nc2ccccc2c(=O)n1-c1cc([N+](=O)[O-])cc([N+](=O)[O-])c1	none
Cn1c(O)c(C=Nc2cccc(C(F)(F)F)c2)c(=O)n(C)c1=O	none
CC(C)n1c(=O)c(C=Nc2cccc([N+](=O)[O-])c2)c(O)n(CCc2ccccc2)c1=O	TPT1 inhibitor 42.8 | caTPT1 confirm inactive | RNase T1 inh inactive
O=c1c2ccccc2nc(CSc2ncnc3nc[nH]c23)n1-c1ccccc1Cl	none
C/C(=N\N1CCN(C)CC1)c1c(O)n(Cc2ccccc2)c(=O)[nH]c1=O	none
O=c1[nH]c(=O)n(Cc2ccccc2)c(O)c1/C=C1\C=Nc2ccccc21	TPT1 inhibitor 58.1 (not shown: Rpn11 block) | caTPT1 confirm inactive | RNase T1 inh 26.8
N#C/C(=C\c1ccc(O)cc1)C(=O)O	none (no result: SUMO HTRF inh, TPT1 inhibitor)
CCOC(=O)c1c(/N=C/C2C(=O)NC(=S)NC2=O)sc2c1CCC2	TPT1 inhibitor 112.8 (not shown: Rpn11 block) | caTPT1 confirm inactive | RNase T1 inh 33.4
CC[C@]12CC[C@H](O)CC1=CCC1C2CC[C@]2(C)C(=O)CCC12 (stereo not given in full)	none (no result: SUMO HTRF inh, TPT1 inhibitor)
COC(=O)C1=C(c2cccc(OC)c2OC)C[C@@H]2CC[C@H]1N2C(=O)N1CCCCC1	none (no result: SUMO HTRF inh)

High-throughput results deposited in PubChem by several laboratories.
